Experimental findings from paper PMC11795718 (Angewandte Chemie (International Ed. in English), 2024) are described below.

Structures are written as SMILES.

For one data set, the target named is T1, h-15-LOX-1 (Homo sapiens, UniProt P16050).
T1 sequence (P16050 1-662): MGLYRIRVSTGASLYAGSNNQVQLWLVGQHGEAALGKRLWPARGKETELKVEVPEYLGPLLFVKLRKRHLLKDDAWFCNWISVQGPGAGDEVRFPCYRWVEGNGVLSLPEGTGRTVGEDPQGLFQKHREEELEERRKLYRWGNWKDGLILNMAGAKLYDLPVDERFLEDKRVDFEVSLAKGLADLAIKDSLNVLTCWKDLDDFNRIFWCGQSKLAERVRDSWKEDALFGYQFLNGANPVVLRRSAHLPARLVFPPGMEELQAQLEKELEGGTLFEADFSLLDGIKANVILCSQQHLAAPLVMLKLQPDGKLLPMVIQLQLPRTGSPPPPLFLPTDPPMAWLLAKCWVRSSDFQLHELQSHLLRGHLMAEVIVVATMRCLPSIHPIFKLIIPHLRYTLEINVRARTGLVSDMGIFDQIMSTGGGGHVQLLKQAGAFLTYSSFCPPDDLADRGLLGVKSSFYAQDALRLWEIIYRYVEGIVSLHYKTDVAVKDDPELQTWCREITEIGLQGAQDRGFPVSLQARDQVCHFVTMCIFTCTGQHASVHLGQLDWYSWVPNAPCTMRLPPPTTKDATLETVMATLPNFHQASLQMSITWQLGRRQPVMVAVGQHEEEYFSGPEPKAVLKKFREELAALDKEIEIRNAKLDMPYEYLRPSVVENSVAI
As to the kind of experiment: Michaelis-Menten / Lineweaver-Burk kinetics. It is filed as biochemical.

The test system of the next data set is soybean LOX. Description: soybean LOX inhibition. As to conditions: selectivity. The format is biochemical.
Data set [1] concerns the target T2, purified 15‐LOX‐1 (Homo sapiens, UniProt P16050).
T2 sequence (P16050 1-662): T1 sequence (P16050 1-662)
Description: MS-based proteomics of covalent modification. It is filed as binding. Particulars: adduct after preincubation with purified 15-LOX-1.

For data set [2], the system named is 15‐LOX‐1 in RAW 264.7 cells. As to the kind of experiment: cell-based competition assay. Also on record: species or system murine. Particulars: for competition with BAM10 labelling, 10-fold competitor: 5 μM BAM10, competitor 10-fold (50 μM); for competition with BAM10 labelling, equimolar competitor: 5 μM BAM10, equimolar concentration of competitor.
A further data set concerns C. elegans. As to the kind of experiment: growth and imaging of BAM10-treated C. elegans. The format is in vivo, Caenorhabditis elegans. Particulars: 5 μM BAM10, competitor 50 μM, co-treated plates.
For data set [3], the target named is T2, purified 15‐LOX‐1. Description: fluorescence labeling of recombinant purified 15-LOX-1. As to conditions: applied prior to the probe BAM10. The format is binding. The method, boiled down:
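Recombinant purified human 15‑LOX‑1 was incubated briefly with the fluorescent probe, then acetone‑precipitated, leaving excess probe in the supernatant; fluorescence of the labelled protein was read. For the dot‑blot, enzyme with or without pre‑incubation with a reference inhibitor was probe‑treated; controls lacked enzyme. Duplicates (n=2).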

For another data set, the system named is RAW 264.7 cells. As to the kind of experiment: imaging-based cell permeability and retention assay. Details: species or system murine. Particulars: live RAW 264.7 cells, timeframe of the experiment. The method, boiled down:
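Live RAW 264.7 cells were treated in situ on the confocal microscope with the fluorescein‑tagged probe at room temperature. Images were recorded immediately and continuously to follow cellular uptake over time.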

For `CC#CCC#CCCCC=O` [BAM1], the “type of inhibition (Lineweaver–Burk plots)” value at h-15-LOX-1 is given as “noncompetitive inhibition”.
For the compound `CC#CCC#CCCCC=NNc1ccccc1` [BAM3], in the data set with soybean LOX, the “difference in inhibitory potency in favor of human 15-LOX-1 over soybean LOX” value came out at 4 fold. In addition, the “mass increase of tryptic peptide [YTLEINVRAR] (amino acids 395–404)” value at purified 15‐LOX‐1 [1] is reported as 230 Da. For the same compound, in data set [2], the “competition with BAM10 labelling, 10-fold competitor” value is on record as “reduction of BAM10 fluorescence intensity” and the “competition with BAM10 labelling, equimolar competitor” value is on record as “not significant”. In addition, the “competition with BAM10 fluorescence in the pharynx” value in the data set on C. elegans was “reduced BAM10 fluorescence intensity”.
With `CCCCNC(=O)c1cc(-c2ccccc2)sc1N` [ThioLox, reference compound], in data set [2], the “competition with BAM10 labelling, 10-fold competitor” value is given as “decreased almost to background levels” and the “competition with BAM10 labelling, equimolar competitor” value is listed as “not significant”. Further, the “competition with BAM10 fluorescence in the pharynx” value with C. elegans is recorded as “reduced BAM10 fluorescence intensity”. For the same compound, the “effect on BAM10 labeling of the enzyme (dot-blot)” value on purified 15‐LOX‐1 [3] is “reduced labeling of the enzyme”.
`O=C1OC2(c3ccc(O)cc3Oc3cc(O)ccc32)c2ccccc21` [fluorescein]: the cell permeability entry in the data set on RAW 264.7 cells is reported as “impermeable”.
